Measurements reported in ChEMBL document CHEMBL1149258, “Synthesis and structure-activity relationships of novel histamine H1 antagonists: indolylpiperidinyl benzoic acid derivatives” (J Med Chem, 2004).
Calls of active or inactive are those of the source. Unless noted, the rule behind the calls is not given here.

Assays:
[1] = Half life in Wistar rat at 1 mg/kg, iv after 8 hrs; format: ADME, organism-based; design: dose 1 mg/kg, route intravenous; details: in vivo
Procedure, shortened: (§1)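 Male Wistar rats, fasted overnight, dosed iv at 1 mg/kg. Blood sampled from 0.1 to 24 h; plasma stored at -20 °C. Levels measured by isocratic HPLC-UV (225 nm) after on-line solid-phase extraction, or by HPLC-MS (ESI+) for one analyte. Parameters from noncompartmental analysis.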

[2] = Volume of distribution at steady state in Wistar rat at 1 mg/kg, iv after 8 hrs; format: ADME, organism-based; design: dose 1 mg/kg, route intravenous; details: in vivo, read-out: Vss; procedure, shortened: as §1
[3] = Clearance in Wistar rat at 1 mg/kg, iv after 8 hrs; format: ADME, organism-based; design: dose 1 mg/kg, route intravenous; details: in vivo; procedure, shortened: as §1
[4] = molecular target: Histamine H1 receptor (Mus musculus) (UniProt P70174); experiment: Ex vivo displacement of [3H]mepyramine from brain histamine H1 receptor in orally dosed Swiss Albino mouse; format: functional, organism-based
Procedure, shortened: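 Overnight-fasted male mice (20-25 g) dosed orally at several doses (0.5% methylcellulose/0.1% Tween 80, 10 mL/kg), killed 90 min later. Whole brain homogenised in ice-cold 0.05 M Na+/K+ phosphate pH 7.4; aliquots incubated in triplicate with 2 nM final [3H]-mepyramine, 40 min at 30 °C, then filtered. Nonspecific binding from 30 mg/kg po D-chlorpheniramine; total binding from vehicle. Three animals per dose; ED50 reported.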

Rattus norvegicus [5] = experiment: Inhibition of increase in histamine-induced cutaneous vascular permeability in orally dosed Wistar rat model after 8 hrs; format: functional; details: po
Procedure, shortened: (§2)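 Male Wistar rats (150-175 g), fasted, dosed orally in 0.5% methylcellulose/0.1% Tween 80 (10 mL/kg), n=5. At 1 or 8 h after dosing, four intradermal injections of 5 µg histamine were given, plus iv 0.5% Evans Blue. Papule area (ellipse) measured 1 h later. ED50 in mg/kg po.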

Rattus norvegicus [6] = experiment: Inhibition of increase in histamine-induced cutaneous vascular permeability in orally dosed Wistar rat model after 4 hrs; format: functional; details: po
Procedure, shortened: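 Fasted male rats (150-175 g; n=5 per condition) dosed orally in 0.5% methylcellulose/0.1% Tween 80. At 4 h, under light ether, received four intradermal injections of 5 µg histamine, then 0.5% Evans Blue iv. Killed 1 h later. Papule area from maximum and minimum diameters (ellipse); inhibition of papule area; ED50 (mg/kg, po).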

[7] = molecular target: T1, Adrenergic receptor alpha-1 (Rattus norvegicus, UniProt P15823+P23944+P43140); experiment: Displacement of [3H]prazosin from adrenergic alpha-1 receptor in rat brain membranes; format: cell membranes
T1 sequence (P15823 whole entry): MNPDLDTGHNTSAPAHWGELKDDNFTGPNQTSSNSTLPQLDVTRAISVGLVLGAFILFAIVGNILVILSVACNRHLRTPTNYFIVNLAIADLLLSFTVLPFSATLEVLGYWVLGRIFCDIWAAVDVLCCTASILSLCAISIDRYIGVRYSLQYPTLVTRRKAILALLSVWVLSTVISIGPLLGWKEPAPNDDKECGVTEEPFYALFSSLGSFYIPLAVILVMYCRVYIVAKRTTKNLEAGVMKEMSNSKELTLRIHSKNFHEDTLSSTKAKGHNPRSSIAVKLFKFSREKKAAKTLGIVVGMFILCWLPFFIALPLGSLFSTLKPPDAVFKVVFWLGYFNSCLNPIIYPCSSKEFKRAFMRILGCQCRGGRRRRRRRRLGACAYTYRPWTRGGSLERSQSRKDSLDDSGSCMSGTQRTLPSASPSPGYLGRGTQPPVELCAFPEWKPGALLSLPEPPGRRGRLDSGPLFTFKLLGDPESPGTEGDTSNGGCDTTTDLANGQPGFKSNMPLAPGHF
T1 sequence (P23944 whole entry): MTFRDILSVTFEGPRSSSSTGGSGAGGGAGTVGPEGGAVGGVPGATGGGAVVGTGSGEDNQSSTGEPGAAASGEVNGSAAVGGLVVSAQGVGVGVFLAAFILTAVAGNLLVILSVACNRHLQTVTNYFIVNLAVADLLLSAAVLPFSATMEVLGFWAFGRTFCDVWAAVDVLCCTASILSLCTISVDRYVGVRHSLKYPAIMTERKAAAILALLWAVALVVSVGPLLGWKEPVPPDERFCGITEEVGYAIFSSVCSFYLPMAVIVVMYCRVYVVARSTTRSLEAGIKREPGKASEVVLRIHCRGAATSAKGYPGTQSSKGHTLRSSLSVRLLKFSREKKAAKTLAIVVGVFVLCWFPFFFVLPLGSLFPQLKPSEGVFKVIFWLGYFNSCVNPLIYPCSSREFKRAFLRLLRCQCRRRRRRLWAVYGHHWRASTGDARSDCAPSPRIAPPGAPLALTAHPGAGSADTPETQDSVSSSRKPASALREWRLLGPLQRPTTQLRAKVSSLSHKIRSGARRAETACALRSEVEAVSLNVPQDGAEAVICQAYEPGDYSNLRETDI
T1 sequence (P43140 whole entry): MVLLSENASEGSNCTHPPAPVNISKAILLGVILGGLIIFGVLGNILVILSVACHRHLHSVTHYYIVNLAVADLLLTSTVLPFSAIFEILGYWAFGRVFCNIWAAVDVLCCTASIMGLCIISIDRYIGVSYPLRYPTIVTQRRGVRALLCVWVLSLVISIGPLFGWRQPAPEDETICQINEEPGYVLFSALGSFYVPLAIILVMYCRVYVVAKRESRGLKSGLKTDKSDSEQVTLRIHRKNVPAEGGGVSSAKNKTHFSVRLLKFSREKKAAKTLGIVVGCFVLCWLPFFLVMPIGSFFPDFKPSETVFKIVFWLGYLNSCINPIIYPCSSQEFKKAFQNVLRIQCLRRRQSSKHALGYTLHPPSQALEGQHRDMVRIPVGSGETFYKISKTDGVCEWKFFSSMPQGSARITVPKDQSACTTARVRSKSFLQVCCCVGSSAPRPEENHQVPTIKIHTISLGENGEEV
Procedure, shortened: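 Rat brain membranes (340 µg protein/mL) with 0.25 nM [3H]-prazosin in 50 mM Tris-HCl pH 7.7, room temperature, 60 min, filtration. Nonspecific binding with 100 µM prazosin. Several concentrations run in duplicate; IC50 by nonlinear regression.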

Histamine H1 receptor = Histamine H1 receptor (Cavia porcellus, UniProt P31389); experiment: Displacement of [3H]mepyramine from histamine H1 receptor in guinea pig cerebellum membranes; format: cell membranes, Membrane
Procedure, shortened: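 Guinea pig cerebellum membranes (160 µg/mL) incubated with 0.7 nM [3H]-mepyramine at 30 °C for 30 min, 0.5 mL final volume, ended by filtration. Nonspecific binding with 10 µM promethazine. At least six concentrations in duplicate; IC50 by nonlinear regression. Compound stocks 10^-2 M in DMSO, diluted in 50% DMSO.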

Rattus norvegicus [8] = experiment: Inhibition of increase in histamine-induced cutaneous vascular permeability in orally dosed Wistar rat model after 1 hrs; format: functional; details: po; procedure, shortened: as §2
Cavia porcellus [9] = experiment: Effect on QT interval prolongation in Dunkin-Hartley guinea pigs at 10 mg/kg, iv; format: functional, organism-based; design: dose 10 mg/kg
Cavia porcellus [10] = experiment: Effect on QT interval prolongation in Dunkin-Hartley guinea pigs at 30 mg/kg, iv; format: functional, organism-based; design: dose 30 mg/kg
Procedure, shortened: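 Male guinea pigs (500-600 g), urethane 1.5 g/kg anaesthesia, ventilated (10 mL/kg, 60 cycles/min). Stabilised at least 30 min, then 3-min jugular iv perfusion at 3, 10 and 30 mg/kg. Surface ECG recorded at end of perfusion and at 15, 30, 45 and 60 min. QTc by Bazett; change in ms from baseline. Vehicle-only controls.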

CYP3A4 = CYP3A4 (Homo sapiens, UniProt P08684); experiment: Inhibition of CYP3A4 in human microsomes at 25 uM; format: ADME, Microsome
[11] = molecular target: Adrenergic receptor alpha-1 (Rattus norvegicus) (UniProt P15823+P23944+P43140); experiment: Displacement of [3H]prazosin from adrenergic alpha-1 receptor in rat brain membranes at 10 uM; format: cell membranes
[12] = molecular target: Histamine H1 receptor (Cavia porcellus) (UniProt P31389); experiment: Displacement of [3H]mepyramine from histamine H1 receptor in guinea pig cerebellum membranes at […]; format: cell membranes; details: Membrane
Procedure, shortened: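 Guinea-pig cerebellum membranes (160 µg/mL) incubated at 30 °C for 30 min with 0.7 nM [3H]-mepyramine, 0.5 mL final volume; filtration, bound radioactivity counted. Nonspecific binding with 10 µM promethazine. At least six concentrations in duplicate; IC50 by nonlinear regression. Stocks 10^-2 M in DMSO, further dilutions in 50% DMSO.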

Cavia porcellus [13] = experiment: Effect on QT interval prolongation in Dunkin-Hartley guinea pigs at 3 mg/kg, iv; format: functional, organism-based; design: dose 3 mg/kg

Sequence of Histamine H1 receptor (P31389 whole entry): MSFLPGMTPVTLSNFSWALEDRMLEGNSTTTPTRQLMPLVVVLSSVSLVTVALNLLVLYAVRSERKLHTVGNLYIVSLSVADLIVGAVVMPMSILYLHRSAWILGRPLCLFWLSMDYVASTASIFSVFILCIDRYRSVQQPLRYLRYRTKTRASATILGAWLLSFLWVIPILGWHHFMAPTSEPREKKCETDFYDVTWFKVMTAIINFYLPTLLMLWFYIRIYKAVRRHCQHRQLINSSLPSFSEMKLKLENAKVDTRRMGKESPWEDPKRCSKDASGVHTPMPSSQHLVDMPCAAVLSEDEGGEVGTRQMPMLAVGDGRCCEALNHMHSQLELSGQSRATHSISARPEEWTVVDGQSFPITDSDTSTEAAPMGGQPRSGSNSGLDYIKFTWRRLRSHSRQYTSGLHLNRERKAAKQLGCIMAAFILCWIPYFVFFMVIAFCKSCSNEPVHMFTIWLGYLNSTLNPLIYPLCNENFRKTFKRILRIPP
Sequence of CYP3A4 (P08684 whole entry): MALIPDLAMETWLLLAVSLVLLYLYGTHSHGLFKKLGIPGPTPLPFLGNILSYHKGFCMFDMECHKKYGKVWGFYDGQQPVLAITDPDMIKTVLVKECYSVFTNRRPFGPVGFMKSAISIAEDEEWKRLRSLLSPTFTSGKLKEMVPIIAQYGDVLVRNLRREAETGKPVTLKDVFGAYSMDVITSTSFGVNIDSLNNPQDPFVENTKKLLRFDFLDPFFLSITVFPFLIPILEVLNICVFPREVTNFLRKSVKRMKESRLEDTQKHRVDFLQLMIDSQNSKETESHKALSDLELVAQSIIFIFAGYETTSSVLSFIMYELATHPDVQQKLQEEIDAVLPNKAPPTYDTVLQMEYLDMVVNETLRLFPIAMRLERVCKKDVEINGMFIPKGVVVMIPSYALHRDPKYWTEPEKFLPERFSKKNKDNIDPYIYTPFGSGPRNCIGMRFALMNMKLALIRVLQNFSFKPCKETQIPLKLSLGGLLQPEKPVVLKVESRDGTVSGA
Sequence of Histamine H1 receptor (Mus musculus) (P70174 whole entry): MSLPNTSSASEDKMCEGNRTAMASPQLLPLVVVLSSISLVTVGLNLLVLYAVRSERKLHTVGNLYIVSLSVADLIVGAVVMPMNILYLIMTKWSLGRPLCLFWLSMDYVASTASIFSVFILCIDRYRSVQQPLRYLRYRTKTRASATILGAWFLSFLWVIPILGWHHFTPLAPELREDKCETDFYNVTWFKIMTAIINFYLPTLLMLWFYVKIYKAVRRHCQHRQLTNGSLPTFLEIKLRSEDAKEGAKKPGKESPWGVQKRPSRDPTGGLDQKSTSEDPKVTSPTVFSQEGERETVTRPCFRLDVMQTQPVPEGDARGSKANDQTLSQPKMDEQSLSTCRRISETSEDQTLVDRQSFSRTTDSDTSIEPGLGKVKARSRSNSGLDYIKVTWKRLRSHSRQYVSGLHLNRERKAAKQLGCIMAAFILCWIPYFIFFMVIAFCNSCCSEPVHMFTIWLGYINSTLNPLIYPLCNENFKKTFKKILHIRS
Sequence of Histamine H1 receptor (Cavia porcellus) (P31389 whole entry): as the sequence (P31389 whole entry) above

Row | half-life [1] [h] | Vd [2] [L/kg] | clearance [3] [mL/min/kg] | ED50 [4] [mg/kg] | IC50 [7] [µM] | IC50 (Histamine H1 receptor) | SMILES | ED50 (Rattus norvegicus [5]) | ED50 (Rattus norvegicus [6]) [mg/kg] | ED50 (Rattus norvegicus [8]) [mg/kg] | Activity (Cavia porcellus [9]) | Activity (Cavia porcellus [10]) | inhibition at 25 µM (CYP3A4) [%] | Activity [11] [%] | Activity [12] [%] | Activity (Cavia porcellus [13])
1 | 2.9 | 0.5 | 5 | > 100 | 6.5 |  | O=C(O)c1ccccc1OCCN1CCC(c2cn(CCC3OCCO3)c3ccccc23)CC1 | 0.9 mg/kg (antagonist) | 0.46 |  |  |  |  |  |  | 
2 |  |  |  | 10 | > 10 | 0.047 µM (antagonist) | CCCCn1cc(C2CCN(CCOc3ccccc3C(=O)O)CC2)c2ccc(F)cc21 | 0.14 mg/kg (antagonist) | 0.07 |  |  |  |  |  |  | 
3 | 0.9 | 0.5 | 13.3 | > 100 | > 10 | 0.155 µM (antagonist) | CCOCCn1cc(C2CCN(CCOc3ccccc3C(=O)O)CC2)c2cc(OC)ccc21 | 0.08 mg/kg (antagonist) | 0.035 |  |  |  |  |  |  | 
4 | 1.6 | 0.4 | 6.67 | 100 | > 10 |  | CCCCn1cc(C2CCN(CCOc3ccccc3C(=O)O)CC2)c2ccccc21 | 0.8 mg/kg (antagonist) | 0.74 |  |  |  |  |  |  | 
5 | 3.4 | 0.3 | 1.67 | 40 | > 10 | 0.14 µM (antagonist) | COCCn1cc(C2CCN(CCOc3ccccc3C(=O)O)CC2)c2ccc(F)cc21 | 0.13 mg/kg (antagonist) | 0.29 | 0.16 |  | inactive | 15 |  |  | 
6 | 1.1 | 0.7 | 10 | 8 | 10 |  | CCOCCn1cc(C2CCN(CCOc3ccccc3C(=O)O)CC2)c2ccccc21 | 0.22 mg/kg (antagonist) | 0.1 | 0.02 | inactive |  | 0 |  |  | 

Further lines, the molecule ahead of its results:

Row | SMILES | half-life [1] [h] | Vd [2] [L/kg] | clearance [3] [mL/min/kg] | ED50 [4] [mg/kg] | IC50 [7] [µM] | IC50 (Histamine H1 receptor) | ED50 (Rattus norvegicus [5]) | ED50 (Rattus norvegicus [6]) [mg/kg] | ED50 (Rattus norvegicus [8]) [mg/kg] | Activity (Cavia porcellus [9]) | Activity (Cavia porcellus [10]) | inhibition at 25 µM (CYP3A4) [%] | Activity [11] [%] | Activity [12] [%] | Activity (Cavia porcellus [13])
7 | CCOC(=O)N1CCC(=C2c3ccc(Cl)cc3CCc3cccnc32)CC1 [LORATADINE] |  |  |  |  |  |  |  |  | 0.75 | inactive |  |  |  |  | 
8 | COCCn1cc(C2CCN(Cc3ccc(OC)c(C(=O)O)c3)CC2)c2ccccc21 | 3.9 | 0.6 | 3.33 | 9.5 | > 10 |  | 0.14 mg/kg (antagonist) | 0.05 | 0.03 |  | inactive | -9 |  |  | 
9 | COc1ccc(CN2CCC(c3cn(Cc4cccs4)c4ccccc34)CC2)cc1C(=O)O | 3.1 | 1.8 | 10 | 11.5 | > 10 |  | 0.56 mg/kg (antagonist) | 0.24 | 0.32 | inactive |  | -5 |  |  | 
10 | COc1ccc(CN2CCC(c3cn(Cc4cccs4)c4cc(F)ccc34)CC2)cc1C(=O)O | 3.8 | 1.1 | 5 | 29 | > 10 |  | 0.66 mg/kg (antagonist) | 0.2 |  |  |  |  |  |  | 
11 | O=C(O)c1ccccc1OCCN1CCC(c2cn(Cc3ccoc3)c3cc(F)ccc23)CC1 |  |  |  | 19 | > 10 | 0.042 µM (antagonist) | 0.17 mg/kg (antagonist) | 0.12 |  |  |  |  |  |  | 
12 | CCOCCn1cc(C2CCN(Cc3ncccc3C(=O)O)CC2)c2ccccc21 |  |  |  |  |  |  |  |  |  |  |  |  | 4 | 11 | 
13 | CCOCCn1cc(C2CCN(Cc3ccc(C(=O)O)cc3)CC2)c2ccccc21 |  |  |  | 4.5 |  |  | 0.15 mg/kg (antagonist) |  |  |  |  |  | 8 | 7 | 
14 | O=C(O)COCCN1CCN(C(c2ccccc2)c2ccc(Cl)cc2)CC1 (centres undefined) |  |  |  |  |  |  |  |  |  |  |  |  |  |  | inactive
